Calb FLC: C. albicans growth inhibition with fluconazole, primary screen, CaCi-2 strain, Alamar Blue fluorescence | C. albicans CaCi-2 (fluconazole-resistant clinical isolate) + fluconazole, 48 h | hit rate 0.57% among 300,000 | growth inhibition, % (concentration not given with the values);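 active = growth inhibition above about 58% in most replicates, limit read from the data, passing the limit was not always enough; inconclusive = exactly half the replicates above a set limit; inactive = most replicates below a set limit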;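 also: all wells also contain fluconazole at 8 µg/ml as a sub-toxic cotreatment; 0% = median of DMSO wells and 100% = median of geldanamycin control wells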
VIM-2 inh: VIM-2 metallo-beta-lactamase inhibitors, primary screen, biochemical, epi-absorbance readout, Pseudomonas aeruginosa enzyme; AID 1527, 2009; inhibition, % at 5.6 µM; hit rate 0.89% among 290,000; purified VIM-2, nitrocefin hydrolysis, epi-absorbance fluorescence;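 active = inhibition above the mean of all tested compounds plus 3 SD, cutoff set per screening run, cut at about 7.5% in these data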;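 also: red hydrolysis product quenches plate fluorescence so inhibitors raise well fluorescence; 0% = enzyme with DMSO and 100% = DMSO without enzyme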
IMP-1 inhibitor: IMP-1 metallo-beta-lactamase inhibitors, primary screen, biochemical, epi-absorbance readout, Pseudomonas aeruginosa enzyme; inhibition, % at 5.6 µM; purified IMP-1, nitrocefin hydrolysis, epi-absorbance fluorescence; metallo-beta-lactamase IMP-1 (Pseudomonas aeruginosa); AID 1556, 2009; hit rate 0.45% among 290,000;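 active = inhibition above the mean plus 3 SD of all compounds in the same screening run, cut at about 4.5% in these data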;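 also: 0% = IMP-1 with DMSO and 100% = DMSO wells lacking enzyme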
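System – purified recombinant IMP-1 beta-lactamase · Input – IMP-1 dispensed at 0.2 nM · Timing – 15 min preincubation plus 25 min reaction at 25 °C · Signal – Epi-absorbance fluorescence, 480 nm excitation, 530 nm emission · Measure – percent IMP-1 inhibition derived from blank-referenced optical density · Controls – Enzyme-plus-DMSO low control, enzyme-free DMSO high control · Replication – singlicate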
ARFGAP1 inhibitor: inhibitors of rat ARFGAP1 GAP activity, primary screen, biochemical, fluorescence polarization, GDP tracer | ADP-ribosylation factor GTPase-activating protein 1 (Rattus norvegicus), Q62848 | Arfgap1-stimulated ARF1 GTP hydrolysis, GDP FP detection | inhibition, % at 16.5 µM | hit rate 0.26% among 360,000;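 active = inhibition above a per-plate limit, mean inhibition of low control wells plus 3 SD, cut at about 25% in these data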;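 also: 0% = DMSO wells with enzyme and 100% = wells lacking Arfgap1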
Target sequence (Q62848 1-136 limits assumed): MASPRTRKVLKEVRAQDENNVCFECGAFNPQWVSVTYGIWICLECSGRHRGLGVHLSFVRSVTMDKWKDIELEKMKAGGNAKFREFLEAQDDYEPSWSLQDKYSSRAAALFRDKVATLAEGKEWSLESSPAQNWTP
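Repeats: one replicate per compound; assay system: rat Arfgap1 catalytic domain, aa 1-136; times: enzyme reaction 120 min at 25 °C after 20 min preincubation; detection: FP of antibody-bound GDP Alexa 633 tracer, ex 620/em 688 nm; benchmarks: high control wells lacking Arfgap1, low control full reaction with DMSO; reagent: human ARF1(Δ1-17)-GTP substrate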
PHOSPHO1 inh: PubChem AID 1565 | hit rate 1.1% among 290,000 | Phosphoethanolamine/phosphocholine phosphatase (Homo sapiens), Q8TCT1 | inhibition, % at 13.3 µM | recombinant PHOSPHO1, absorbance phosphatase assay; in the data active = inhibition above about 60%
Target sequence (Q8TCT1 whole entry, looked up): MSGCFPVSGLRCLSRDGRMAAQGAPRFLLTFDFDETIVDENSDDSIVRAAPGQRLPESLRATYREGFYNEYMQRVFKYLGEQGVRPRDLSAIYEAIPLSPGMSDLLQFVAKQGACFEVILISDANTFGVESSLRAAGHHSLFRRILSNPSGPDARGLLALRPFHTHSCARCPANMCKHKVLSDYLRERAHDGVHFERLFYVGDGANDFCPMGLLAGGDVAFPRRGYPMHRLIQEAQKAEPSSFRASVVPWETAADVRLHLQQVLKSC
ASAP1 inh: inhibitors of human ASAP1 ArfGAP activity, primary screen, biochemical, fluorescence polarization | Arf-GAP with SH3 domain, ANK repeat and PH domain-containing protein 1 (Homo sapiens), … | ASAP1-stimulated ARF1 GTP hydrolysis, GDP FP detection | inhibition, % at 16.5 µM | hit rate 0.19% among 360,000 | AID 624377, 2012; in the data active = inhibition above about 25%;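 also: 0% = vehicle with enzyme and substrate and 100% = no enzyme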
The depositor's hits bear a star; ? = inconclusive; nt = no result given. Compounds with a hit are over-represented: about 2.6% of the library has one in this group of screens.

SMILES | Calb FLC | VIM-2 inh | IMP-1 inhibitor | ARFGAP1 inhibitor | PHOSPHO1 inh | ASAP1 inh
Fc1ccc(NC(=S)N2CCCc3ccccc32)cc1 | -17.0 | -2.6 | 0.0 | -1.5 | 95.3* | -5.5
O=C(C[n+]1ccccc1)N/N=C/c1cc(Br)ccc1O | -21.0 | -3.0 | -0.6 | 7.8 | 14.1 | -1.4
Cc1nc(N2CCN(C)CC2)c2cc(-c3ccccc3)sc2n1 | -2.4 | 5.1 | 0.6 | -2.1 | 2.2 | -12.9
COc1ccc(OC)c(CNS(=O)(=O)c2ccccc2Br)c1 | nt | nt | nt | 0.7 | nt | 8.5
O=C(CSc1nnc(-c2cnccn2)n1Cc1ccco1)c1ccccc1 | ? | -1.8 | -1.3 | 1.5 | 90.1* | 2.4
COc1ccc(Cc2n[nH]c(=S)n2-c2ccc3c(c2)OCCO3)cc1 | 2.7 | 7.3 | -5.5 | 3.2 | 1.2 | 1.6
COc1cc2oc3ccc(C#Cc4ccc(N)cc4)cc3c(=O)c2cc1OC | 1.4 | nt | nt | 15.2 | nt | 16.0
Cc1cc(NC(=O)c2ccc3c(c2)OCO3)no1 | 5.4 | 1.2 | 4.7* | -7.2 | 0.2 | 4.2
COC(=O)C(NNc1ccccc1)(NC(=O)c1cccc(F)c1)C(F)(F)F (stereo unspecified) | -8.2 | -1.4 | -2.7 | -1.4 | 99.2* | 5.2
CCOC(=O)C1CCN(c2ncnc3c2[nH]c2cccc(OC)c23)CC1 | 24.1 | 8.4* | -2.8 | -6.4 | -3.5 | -5.6
COc1cccc(C(O)c2ncc(-c3ccccc3Cl)[nH]2)c1 (stereo unspecified) | nt | nt | nt | 11.8 | nt | -0.2
COC(=O)C1=CN(c2ccc(C)cc2)C(N)=C(C#N)C1c1ccc(OC)cc1 (stereo unspecified) | nt | nt | nt | 0.8 | nt | -9.0
C/C(=N\NC(=O)c1cc2ccccc2cc1O)c1cccs1 | 47.9 | -2.2 | -3.2 | 10.5 | 25.7 | 2.3
Cc1ccc(-n2cccc2C(=S)N=P(N(C)C)(N(C)C)N(C)C)cc1 | 3.3 | 1.3 | 0.2 | 12.7 | 67.3* | 4.9
O=CN1N=C(c2ccccc2)CC1c1ccccc1[N+](=O)[O-] (stereo unspecified) | -2.9 | -2.8 | -4.5 | 15.6 | 2.5 | -6.2
C=CCn1c(SCC(=O)O)nnc1-c1ccc(C(C)(C)C)cc1 | 32.7 | -0.9 | -1.7 | -9.4 | 93.5* | -1.3
C[C@@H]1CN([C@@H](C)CO)C(=O)c2cc(Br)cnc2O[C@@H]1CN(C)Cc1ccccn1 | nt | nt | nt | 0.2 | nt | -7.7
OC(c1ccccc1)(c1ccccc1)C1CCN(CCCOc2ccc(-c3ccncc3)cc2)CC1 | nt | nt | nt | 8.1 | nt | 10.0
CCCn1c(SCC(=O)c2ccc(CC)cc2)n[nH]c1=O | -0.6 | -1.4 | -2.6 | 16.7 | 82.4* | -1.4
C[C@@H]1ON(C)[C@H]2C[C@H]3c4[nH]c5cccc(-c6ccccc6)c5c4CCN3C[C@@H]12 | nt | nt | nt | -3.1 | nt | 8.1
O=C(NCc1ccc(F)cc1)c1cc(C2CCCCN2S(=O)(=O)c2cccs2)on1 (stereo unspecified) | nt | nt | nt | 11.4 | nt | 8.8
COc1cc(OC)c2c(c1)C(=O)c1cc(OC)cc(OC)c1C2=O | -6.6 | -1.6 | -1.7 | -1.2 | 107.1* | -4.8
CC1CN(CCCCOc2ccc(Cl)c3ccccc23)CC(C)O1 (stereo unspecified) | 3.1 | 1.0 | 4.5* | 10.1 | nt | 11.6
COc1cc(OC)cc(C(=O)Oc2c(CN3CCOCC3)cc(Cl)c3cccnc23)c1 | 112.8* | -2.3 | -4.0 | 6.5 | 24.4 | -9.1
CC1=CC2=C(OC1N(C)C)c1cccc3cccc(c13)C2=O (stereo unspecified) | 95.7* | 3.4 | 7.3* | nt | -35.6 | nt
SMILES | Calb FLC | VIM-2 inh | IMP-1 inhibitor | ARFGAP1 inhibitor | PHOSPHO1 inh | ASAP1 inh
CCOC(=O)N1CCN(C(=O)c2cccc(-n3c(=S)[nH]c4cc(Cl)ccc4c3=O)c2)CC1 | -14.6 | -4.1 | -3.2 | 0.0 | 63.9* | 15.8
COC(=O)c1c(NC(=O)CSc2ncnc3c2cnn3-c2ccccc2Cl)sc2c1CCCC2 | -1.4 | -3.4 | -7.0 | 3.8 | 5.7 | 11.1
COc1ccc(C(=O)NC(=S)N2CCC(C)CC2)cc1 | -4.8 | -8.0 | -0.1 | 1.6 | 68.7* | -18.5
COC(=O)C1=C(C)N(Cc2ccccc2C(F)(F)F)C(=NCc2ccc(C(F)(F)F)cc2)NC1c1ccc(Cl)cc1 (stereo unspecified) | nt | nt | nt | 13.6 | nt | -1.8
O=c1oc2ccccc2c(O)c1Cc1cc(Cl)c2cccnc2c1O | 84.3* | -2.0 | -1.0 | 1.7 | 24.6 | -6.7
COC(=O)C[C@H]1CC[C@@H]2[C@H](COC[C@H](O)CN2S(=O)(=O)c2ccccc2OC)O1 | nt | nt | nt | -0.5 | nt | -7.0
CCNC(=O)N(C)[C@H]1C[C@H]2c3[nH]c4c(-c5ccc6c(c5)OCO6)cccc4c3CCN2C(=O)[C@H]1[C@H](C)O | nt | nt | nt | -6.7 | nt | 5.3
Cn1c(NCCc2ccccc2)cc(=O)n(C)c1=O | -10.2 | 0.2 | 2.3 | -19.4 | 18.3 | -1.9
CC1=C(C(=O)N(C(C)C)C(C)C)CC(CC(=O)NC2CC2)C(=O)N1CCCN1CCCC1=O (stereo unspecified) | nt | nt | nt | 2.2 | nt | -2.2
Cc1noc(/C=C/c2ccccn2)c1[N+](=O)[O-] | 84.8* | -2.2 | -3.0 | 5.3 | nt | 3.6
CSc1nc(N2CCOCC2)c2sccc2n1 | ? | 8.1* | -1.3 | -4.1 | 32.8 | -11.0
O=C(Nc1ccc(C2=NCCN2)cc1)c1ccc(C(=O)Nc2ccc(C3=NCCN3)cc2)c([N+](=O)[O-])c1 | 107.0* | -1.5 | -1.0 | 26.9* | 10.6 | 3.2
CCOC(=O)C(OC(=O)c1sc(=S)n(C)c1C)C(C)=O (stereo unspecified) | 4.1 | 9.2* | 2.2 | 1.5 | 36.3 | -7.3
S=c1[nH]nc(-c2cccc(Cl)c2)n1Cc1ccccc1 | 18.2 | -2.5 | -3.7 | 5.6 | 68.9* | -4.7
COc1ccc2cc([C@H](C)C(=O)N(C)Cc3ccccc3N3CCCC3)ccc2c1 | 21.5 | 7.8* | -0.5 | -3.5 | -2.8 | -7.4
COc1ccc(CN2C(=O)CCC2(C)c2nnnn2Cc2ccccc2)cc1 (stereo unspecified) | nt | nt | nt | -14.2 | nt | 3.8
Cn1nc(-c2ccc(C(=O)NCC3CCCO3)cc2)c2ccccc2c1=O (stereo unspecified) | 1.0 | 2.5 | -2.4 | 0.1 | 5.2 | 3.0
Cc1cc(C)n2cc(CSc3nnc(N)s3)nc2n1 | 5.0 | -2.6 | -3.7 | 10.3 | 71.3* | -1.1

Bioassay records: PubChem BioAssay, several laboratories
